Consider one compound from ChEMBL document CHEMBL4811218, “Discovery and optimization of withangulatin A derivatives as novel glutaminase 1 inhibitors for the treatment of triple-negative breast cancer” (Eur J Med Chem, 2021).

In data set [1] the test system is MDA-MB-231. Kind of data set: Antiproliferative activity against human MDA-MB-231 cells after 24 hrs by MTT assay. Type of data set: functional, cell-based. (Tetrazolium dyes change colour on reduction, which living cells bring about.)
Data set [2] relates to MDA-MB-231. Put plainly: Inhibition of colony formation in human MDA-MB-231 cells at 160 to 640 nM treated for 24 hrs and incubated for 2 weeks by crystal violet staining based assay. It counts as functional, cell-based. The conditions noted are these: dose 160-640 nM. Put shortly: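 MDA-MB-231 cells seeded at 1000 per well and left 24 h. Treated with DMSO vehicle or compound for 24 h, then grown two weeks with medium changed twice weekly. Colonies fixed in 4% paraformaldehyde and stained with 0.05% crystal violet. Result expressed as % of vehicle. n = 4.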

Data set [3] concerns MDA-MB-231. Kind of data set: Induction of apoptosis in human MDA-MB-231 cells assessed as viable cells at 160 nM incubated for 12 hrs by annexin V-FITC/PI based flow cytometric analysis (reference value: 98.1%). It counts as functional. The conditions noted are these: read-out: Activity. Put shortly: (§1)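 Cells exposed to compound or 0.1% DMSO for 12 h at 37°C, then resuspended in PBS at 1×10^5 cells/mL. Stained with annexin V-FITC and PI for 20 min at room temperature in the dark, then analysed by flow cytometry. Quadrant percentages reported: lower right early apoptotic, upper right late apoptotic. n = 4, mean ± SD.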
For orientation: In flow cytometry, cells or beads pass a laser one at a time.

For data set [4], the system named is MDA-MB-231. Kind of data set: Induction of apoptosis in human MDA-MB-231 cells assessed as early apoptotic cells at 160 nM incubated for 12 hrs by annexin V-FITC/PI based flow cytometric analysis (reference value: 1.2%). It counts as functional. Put shortly: as §1
For data set [5], the system named is MDA-MB-231. Kind of data set: Induction of apoptosis in human MDA-MB-231 cells assessed as necrotic cells at 160 nM incubated for 12 hrs by annexin V-FITC/PI based flow cytometric analysis (reference value: 0.1%). Type of data set: functional. In outline: as §1
Data set [6] relates to MDA-MB-231. Put plainly: Induction of apoptosis in human MDA-MB-231 cells assessed as late apoptotic cells at 320 nM incubated for 12 hrs by annexin V-FITC/PI based flow cytometric analysis (reference value: 0.7%). Type of data set: functional. In outline: as §1
Data set [7] has as its system MDA-MB-231. Put plainly: Induction of apoptosis in human MDA-MB-231 cells assessed as viable cells at 640 nM incubated for 12 hrs by annexin V-FITC/PI based flow cytometric analysis (reference value: 98.1%). It counts as functional. The conditions noted are these: read-out: Activity. In outline:
as §1

The test system of data set [8] is MDA-MB-231. Put plainly: Induction of apoptosis in human MDA-MB-231 cells assessed as early apoptotic cells at 640 nM incubated for 12 hrs by annexin V-FITC/PI based flow cytometric analysis (reference value: 1.2%). It counts as functional. Put shortly: as §1
Data set [9] relates to MDA-MB-231. Kind of data set: Induction of apoptosis in human MDA-MB-231 cells assessed as late apoptotic cells at 640 nM incubated for 12 hrs by annexin V-FITC/PI based flow cytometric analysis (reference value: 0.7%). It counts as functional. Put shortly: as §1
In data set [10] the test system is MDA-MB-231. Put plainly: Induction of apoptosis in human MDA-MB-231 cells assessed as necrotic cells at 640 nM incubated for 12 hrs by annexin V-FITC/PI based flow cytometric analysis (reference value: 0.1%). Type of data set: functional. In outline: as §1
The test system of data set [11] is MDA-MB-231. Kind of data set: Induction of apoptosis in human MDA-MB-231 cells assessed as increase in cleaved caspase-9 expression after 12 hrs by Western blotting analysis. It counts as functional, cell-based. As to conditions: dose 160-640 nM. In outline: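 MDA-MB-231 cells exposed to graded concentrations or 0.1% DMSO; the methods state 24 h, the legend 12 h. Lysed in RIPA, 80 µg protein per lane on SDS-PAGE and transferred to PVDF. Probed overnight at 4°C for caspase-3, cleaved caspase-3, caspase-9 and cleaved caspase-9, with GAPDH as loading control. HRP secondaries, ECL detection, densitometry. n = 4.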
Background: Immunoblotting shows a protein as a band on a membrane.

Data set [12] addresses T1, Glutaminase kidney isoform, mitochondrial (Homo sapiens) (UniProt O94925).
T1 sequence (whole entry): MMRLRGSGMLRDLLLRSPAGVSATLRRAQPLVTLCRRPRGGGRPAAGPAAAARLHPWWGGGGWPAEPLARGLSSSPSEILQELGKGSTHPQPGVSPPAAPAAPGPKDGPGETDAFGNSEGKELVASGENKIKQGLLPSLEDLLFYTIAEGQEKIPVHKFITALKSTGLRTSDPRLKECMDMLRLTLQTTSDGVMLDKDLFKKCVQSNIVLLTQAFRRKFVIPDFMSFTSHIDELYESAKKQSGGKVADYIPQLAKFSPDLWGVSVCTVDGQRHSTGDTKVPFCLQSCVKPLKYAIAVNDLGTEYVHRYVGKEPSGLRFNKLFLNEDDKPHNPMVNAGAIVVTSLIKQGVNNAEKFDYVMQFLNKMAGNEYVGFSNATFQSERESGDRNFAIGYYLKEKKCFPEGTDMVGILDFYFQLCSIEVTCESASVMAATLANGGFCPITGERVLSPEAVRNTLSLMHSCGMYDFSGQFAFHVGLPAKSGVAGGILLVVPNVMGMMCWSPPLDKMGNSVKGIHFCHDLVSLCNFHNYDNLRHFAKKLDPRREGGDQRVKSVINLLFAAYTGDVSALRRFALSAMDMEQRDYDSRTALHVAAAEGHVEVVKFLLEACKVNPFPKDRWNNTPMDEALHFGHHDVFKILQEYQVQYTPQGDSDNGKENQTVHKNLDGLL
Kind of data set: Inhibition of GLS1 in human MDA-MB-231 cells assessed as reduction in glutamate production incubated for 12 hrs by Amplex red glutamic acid assay. Type of data set: cell-based. As to conditions: dose 40-640 nM. Put shortly: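 MDA-MB-231 cells pre-cultured 24 h at 37°C, then given compound or 0.1% DMSO for a further 12 h. Cells washed in PBS and lysed in RIPA at 4°C. Glutamate in the lysate measured with an Amplex Red glutamic acid kit per the manufacturer's protocol.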

Data set [13] relates to MDA-MB-231. Kind of data set: Antitumor activity against human MDA-MB-231 cells xenografted in BALB/c nude mouse assessed as tumor growth inhibition at 25 to 50 mg/kg, ip administered every 3 days for 4 weeks. Type of data set: functional, organism-based. As to conditions: dose 25-50 mg/kg. Put shortly:
(§2)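 Nude mice given 3×10^6 MDA-MB-231 cells in 200 µL PBS, injected subcutaneously into the right flank. Once tumors reached about 100 mm³, mice were randomized into four groups. Dosing was 25 or 50 mg/kg i.p. every three days for four weeks. Tumor volume, tumor weight and body weight were followed. n = 6, mean ± SD.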

In data set [14] the test system is MDA-MB-231. Kind of data set: Antitumor activity against human MDA-MB-231 cells xenografted in BALB/c nude mouse assessed as reduction in tumor volume at 25 to 50 mg/kg, ip administered every 3 days for 4 weeks. It counts as functional, organism-based. The conditions noted are these: dose 25-50 mg/kg. In outline: as §2
Data set [15] concerns MDA-MB-231. Kind of data set: Antitumor activity against human MDA-MB-231 cells xenografted in BALB/c nude mouse assessed as reduction in tumor weight at 25 to 50 mg/kg, ip administered every 3 days for 4 weeks. It counts as functional, organism-based. The conditions noted are these: dose 25-50 mg/kg. Put shortly:
as §2

A short description of data set [16]: Toxicity in BALB/c nude mouse xenografted with human MDA-MB-231 cells assessed as liver tissue damage at 25 to 50 mg/kg, ip administered every 3 days for 4 weeks. It counts as organism-based. The conditions noted are these: in vivo, 672 h, dose 25-50 mg/kg. Put shortly: (§3)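 Xenograft-bearing nude mice (MDA-MB-231, s.c. right flank, treated from about 100 mm³) received 25 or 50 mg/kg i.p. every three days for four weeks. At the end mice were euthanized, and visceral organs were fixed in 4% paraformaldehyde for histopathology.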

Data set [17] is described as follows: Toxicity in BALB/c nude mouse xenografted with human MDA-MB-231 cells assessed as lung tissue damage at 25 to 50 mg/kg, ip administered every 3 days for 4 weeks. Type of data set: organism-based. The conditions noted are these: in vivo, 672 h, dose 25-50 mg/kg. Put shortly:
as §3

A short description of data set [18]: Toxicity in BALB/c nude mouse xenografted with human MDA-MB-231 cells assessed as kidney tissue damage at 25 to 50 mg/kg, ip administered every 3 days for 4 weeks. It counts as organism-based. The conditions noted are these: in vivo, 672 h, dose 25-50 mg/kg. Put shortly:
as §3

Each structure is given as a SMILES string. Active and inactive are the calls of the source. The rule behind the calls is not given here.

The term IC50 denotes the concentration at which inhibition is half-maximal. For the compound `CC(=O)O[C@H]1C=C([C@H](C)[C@H]2CC(C)=C(C)C(=O)O2)[C@@]2(C)CC[C@H]3[C@@H](C[C@H]4O[C@]45[C@@H](OC(=O)CCCC(=O)Nc4ccc(N6CCOCC6)c(F)c4)C=CC(=O)[C@]35C)[C@@]12O`, the Activity entry in data set [1] was “Dose-Dependent Effect”; in data set [4], 2.6%; in [5], 0.2%; in [6], 2.9%; in data set [8] it was 28.5%; in data set [9], 11.7%. Besides, the Activity was 0.1% in data set [10]; “Dose-Dependent Effect” in data set [11]; “Non-Toxic” in data set [16]; “Non-Toxic” in data set [17]; “Non-Toxic” in [18]. In data set [1] (MDA-MB-231, 24 h), this compound had an IC50 of 320 nM. For the same compound, in data set [2], the inhibition entry was “Active”. The viability at 0.16 µM in data set [3] was found to be 96.3%. Further, the viability at 0.64 µM in [7] came out at 59.7%. The inhibition result in data set [12] is “Dose-Dependent Effect”. The outcome in data set [13], in [14] and in [15] was Active.
